From ChEMBL document CHEMBL4304739, “Discovery of 3-(Indol-5-yl)-indazole Derivatives as Novel Myeloid Differentiation Protein 2/Toll-like Receptor 4 Antagonists for Treatment of Acute Lung Injury” (J Med Chem, 2019) come the findings set out here.

The source made the active and inactive calls. The rule behind the calls is not given here.

As usually defined, the Kd is the equilibrium constant for the complex coming apart.

Assay [1] is filed under the species Homo sapiens. Briefly: Inhibition of EGFP-fused NFkappaB (unknown origin) stably expressed in mouse RAW 264.7 cells assessed as reduction in LPS-induced transcriptional activation at 10 uM measured after 3 hrs by flow cytometric analysis. It counts as cell-based. In a few lines: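 RAW264.7 cells stably carrying an NF-κB response element–EGFP reporter (lentiviral, puromycin-selected). Cells treated with 500 ng/mL LPS for 1 h, then vehicle or compound (10 μM) for 3 h. EGFP signal measured by flow cytometry.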
(In flow cytometry, cells or beads pass a laser one at a time.)

In assay [2] the target is Toll-like receptor 4 (Homo sapiens, UniProt O00206). Briefly: Binding affinity to recombinant human C-terminal 10His-tagged TLR4 (Glu24 to Lys631 residues) expressed in mouse NS0 cells by surface plasmon resonance analysis.
The test system of assay [3] is Mus musculus. Briefly: Antiinflammatory activity in LPS-induced C57BL/6 mouse model of acute lung injury assessed as reduction in TNFalpha level at 5 to 10 mg/kg, iv pretreated for 15 mins followed by LPS stimulation and measured after 6 hrs by ELISA. It counts as functional, organism-based. In a few lines: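 Male C57BL/6 mice (18−22 g; n=8 per group). Compound in 0.1% CMC-Na given by tail vein injection 15 min before intraperitoneal LPS (20 mg/kg); controls received saline. Mice were sacrificed 6 h after LPS, and serum and lung tissue were collected.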
In general terms: An ELISA detects its analyte on a solid surface through an enzyme-linked reagent.

The subject of assay [4] is Mus musculus. Briefly: Antiinflammatory activity in LPS-induced C57BL/6 mouse model of acute lung injury assessed as reduction in IL1beta mRNA level at 10 mg/kg, iv pretreated for 15 mins followed by LPS stimulation and measured after 6 hrs by SYBR green staining-based qRT-PCR analysis. The assay is classed as functional, organism-based. In a few lines:
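Total lung RNA extracted, with DNase I removal of residual DNA. Quantitative PCR with mouse gene primers; each gene normalized to β-actin. C57BL/6 mice given compound iv 15 min before intraperitoneal LPS (20 mg/kg) and killed at 6 h.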

The subject of assay [5] is Tyrosine-protein kinase ABL1 (Homo sapiens), P00519 [E255K]. Briefly: Inhibition of human phosphorylated ABL1 E255K mutant (S229 to K512 residues) expressed in mammalian expression system at 1 uM by Kinomescan method. In a few lines: (§1)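 KINOMEscan competition binding screen at 1 μM compound. Results reported as % of control = (test − positive control)/(DMSO negative control − positive control) × 100, where lower values mean stronger hits.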

Assay [6] concerns the target Tyrosine-protein kinase ABL1 (Homo sapiens) (UniProt P00519). Briefly: Inhibition of wild-type human non-phosphorylated ABL1 (S229 to K512 residues) expressed in mammalian expression system at 1 uM by Kinomescan method. In a few lines:
as §1

Assay [7] has as its target RAC-beta serine/threonine-protein kinase (Homo sapiens) (UniProt P31751). Briefly: Inhibition of wild-type human partial length AKT2 expressed in bacterial expression system at 1 uM by Kinomescan method. In a few lines:
as §1

Assay [8] deals with Tyrosine-protein kinase receptor UFO (Homo sapiens) (UniProt P30530). Briefly: Inhibition of wild-type human partial length AXL (R497 to Y821 residues) expressed in bacterial expression system at 1 uM by Kinomescan method. In a few lines:
(§2)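 Binding-competition screen on the KINOMEscan platform, run by the provider, with the test compound at 1 μM. Readout is percent of control: (test signal − positive control signal)/(negative control signal − positive control signal) × 100. The DMSO negative control is set as 100% Ctrl and a control compound as 0% Ctrl. Lower values mean stronger hits.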

Assay [9] concerns the target Tyrosine-protein kinase BTK (Homo sapiens) (UniProt Q06187). Briefly: Inhibition of wild-type human full length BTK (M1 to S659 residues) expressed in mammalian expression system at 1 uM by Kinomescan method. In a few lines:
as §1

Assay [10] has as its target Cyclin-dependent kinase 2 (Homo sapiens) (UniProt P24941). Briefly: Inhibition of wild-type human full length CDK2 (M1 to L298 residues) expressed in bacterial expression system at 1 uM by Kinomescan method. In a few lines:
as §1

Assay [11] addresses Receptor tyrosine-protein kinase erbB-2 (Homo sapiens) (UniProt P04626). Briefly: Inhibition of wild-type human partial length ERBB2 (K646 to V1225 residues) expressed in mammalian expression system at 1 uM by Kinomescan method. In a few lines: as §2
The target of assay [12] is Inhibitor of nuclear factor kappa-B kinase subunit beta (Homo sapiens) (UniProt O14920). Briefly: Inhibition of wild-type human full length IKK-beta (M1 to S756 residues) expressed in mammalian expression system at 1 uM by Kinomescan method. In a few lines:
as §1

Assay [13] has as its target Mitogen-activated protein kinase 9 (Homo sapiens) (UniProt P45984). Briefly: Inhibition of wild-type human full length JNK2 (M1 to Q382 residues) expressed in mammalian expression system at 1 uM by Kinomescan method. In a few lines:
as §1

In assay [14] the target is Hepatocyte growth factor receptor (Homo sapiens) (UniProt P08581). Briefly: Inhibition of wild-type human partial length MET (D1010 to S1367 residues) expressed in bacterial expression system at 1 uM by Kinomescan method. In a few lines: as §2
The target in assay [15] is MAP kinase-interacting serine/threonine-protein kinase 2 (Homo sapiens) (UniProt Q9HBH9). Briefly: Inhibition of wild-type human partial length MKNK2 (G63 to S388 residues) expressed in mammalian expression system at 1 uM by Kinomescan method. In a few lines:
as §2

The target of assay [16] is Mitogen-activated protein kinase 14 (Homo sapiens) (UniProt Q16539). Briefly: Inhibition of wild-type human full length p38-alpha (M1 to S360 residues) expressed in bacterial expression system at 1 uM by Kinomescan method. In a few lines:
as §1

The target in assay [17] is Cyclin-dependent kinase 16 (Homo sapiens) (UniProt Q00536). Briefly: Inhibition of wild-type human partial length PCTK1 (G160 to A474 residues) expressed in mammalian expression system at 1 uM by Kinomescan method. In a few lines:
as §2

Assay [18] deals with Phosphatidylinositol 4-phosphate 3-kinase C2 domain-containing subunit beta (Homo sapiens) (UniProt O00750). Briefly: Inhibition of wild-type human partial length PIK3C2B (M1 to L1634 residues) expressed in mammalian expression system at 1 uM by Kinomescan method. In a few lines: as §2
Phosphatidylinositol 4-phosphate 3-kinase C2 domain-containing subunit beta (Homo sapiens), sequence (O00750 whole entry, the tested form may be a part): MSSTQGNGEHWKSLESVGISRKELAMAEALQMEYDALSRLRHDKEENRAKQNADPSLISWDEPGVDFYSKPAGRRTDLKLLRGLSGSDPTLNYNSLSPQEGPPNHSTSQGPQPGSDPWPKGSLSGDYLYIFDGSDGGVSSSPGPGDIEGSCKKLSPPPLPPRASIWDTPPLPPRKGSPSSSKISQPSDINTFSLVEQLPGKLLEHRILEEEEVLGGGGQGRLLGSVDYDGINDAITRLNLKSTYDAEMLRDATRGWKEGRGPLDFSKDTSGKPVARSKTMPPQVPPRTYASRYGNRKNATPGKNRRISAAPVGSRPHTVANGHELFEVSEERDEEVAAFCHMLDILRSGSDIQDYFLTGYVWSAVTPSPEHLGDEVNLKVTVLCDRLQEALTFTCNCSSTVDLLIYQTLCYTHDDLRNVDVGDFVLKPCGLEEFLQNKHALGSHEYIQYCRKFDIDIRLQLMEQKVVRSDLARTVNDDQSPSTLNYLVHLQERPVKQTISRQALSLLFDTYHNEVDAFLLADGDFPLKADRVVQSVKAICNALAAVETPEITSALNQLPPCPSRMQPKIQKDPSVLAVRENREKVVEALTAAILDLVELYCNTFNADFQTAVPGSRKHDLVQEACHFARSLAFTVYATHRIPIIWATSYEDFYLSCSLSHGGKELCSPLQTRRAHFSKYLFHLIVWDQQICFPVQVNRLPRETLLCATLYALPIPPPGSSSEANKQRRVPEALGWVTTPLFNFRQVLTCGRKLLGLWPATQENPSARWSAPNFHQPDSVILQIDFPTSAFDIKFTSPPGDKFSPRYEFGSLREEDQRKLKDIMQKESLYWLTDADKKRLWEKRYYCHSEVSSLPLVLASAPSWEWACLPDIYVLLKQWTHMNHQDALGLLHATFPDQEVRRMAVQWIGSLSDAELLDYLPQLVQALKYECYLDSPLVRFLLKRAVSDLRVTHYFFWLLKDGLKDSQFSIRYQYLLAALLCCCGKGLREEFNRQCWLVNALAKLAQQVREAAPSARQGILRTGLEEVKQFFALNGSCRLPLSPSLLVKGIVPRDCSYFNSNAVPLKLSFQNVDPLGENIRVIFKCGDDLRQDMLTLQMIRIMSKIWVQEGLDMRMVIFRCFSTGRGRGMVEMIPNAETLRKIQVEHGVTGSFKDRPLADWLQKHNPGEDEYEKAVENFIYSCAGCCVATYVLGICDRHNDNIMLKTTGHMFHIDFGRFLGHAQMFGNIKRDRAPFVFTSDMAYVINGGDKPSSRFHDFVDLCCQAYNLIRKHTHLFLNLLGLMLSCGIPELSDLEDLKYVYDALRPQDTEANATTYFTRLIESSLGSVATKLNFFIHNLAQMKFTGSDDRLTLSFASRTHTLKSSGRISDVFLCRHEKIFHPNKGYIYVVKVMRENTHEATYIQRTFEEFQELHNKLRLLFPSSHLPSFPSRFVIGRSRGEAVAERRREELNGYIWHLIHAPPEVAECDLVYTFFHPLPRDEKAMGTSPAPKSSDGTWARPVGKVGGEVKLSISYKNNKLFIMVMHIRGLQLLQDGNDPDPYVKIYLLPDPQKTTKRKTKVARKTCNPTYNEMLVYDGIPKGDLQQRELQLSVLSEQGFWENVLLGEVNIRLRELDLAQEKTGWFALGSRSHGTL
The target in assay [19] is Serine/threonine-protein kinase pim-2 (Homo sapiens) (UniProt Q9P1W9). Briefly: Inhibition of wild-type human partial length PIM2 (M1 to E291 residues) expressed in bacterial expression system at 1 uM by Kinomescan method. In a few lines:
as §2

Assay [20] has as its target Protein kinase C epsilon type (Homo sapiens) (UniProt Q02156). Briefly: Inhibition of wild-type human partial length PRKCE (A378 to P737 residues) expressed in mammalian expression system at 1 uM by Kinomescan method. In a few lines:
as §2

In assay [21] the target is Serine/threonine-protein kinase RIO2 (Homo sapiens) (UniProt Q9BVS4). Briefly: Inhibition of wild-type human partial length RIOK2 (M1 to D313 residues) expressed in mammalian expression system at 1 uM by Kinomescan method. In a few lines:
as §2

Assay [22] has as its target Serine/threonine-protein kinase 32C (Homo sapiens) (UniProt Q86UX6). Briefly: Inhibition of wild-type human partial length YANK3 (M68 to G486 residues) expressed in bacterial expression system at 1 uM by Kinomescan method. In a few lines:
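Single-concentration screen at 1 μM on the KINOMEscan panel (98 kinases), run by the platform provider. Results are given as percent of control: % Ctrl = [(test signal − positive control signal)/(negative control signal − positive control signal)] × 100. DMSO serves as negative control (100% Ctrl) and a control compound as positive control (0% Ctrl). Lower values mean stronger binding hits.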

RAC-beta serine/threonine-protein kinase (Homo sapiens), sequence (P31751 whole entry): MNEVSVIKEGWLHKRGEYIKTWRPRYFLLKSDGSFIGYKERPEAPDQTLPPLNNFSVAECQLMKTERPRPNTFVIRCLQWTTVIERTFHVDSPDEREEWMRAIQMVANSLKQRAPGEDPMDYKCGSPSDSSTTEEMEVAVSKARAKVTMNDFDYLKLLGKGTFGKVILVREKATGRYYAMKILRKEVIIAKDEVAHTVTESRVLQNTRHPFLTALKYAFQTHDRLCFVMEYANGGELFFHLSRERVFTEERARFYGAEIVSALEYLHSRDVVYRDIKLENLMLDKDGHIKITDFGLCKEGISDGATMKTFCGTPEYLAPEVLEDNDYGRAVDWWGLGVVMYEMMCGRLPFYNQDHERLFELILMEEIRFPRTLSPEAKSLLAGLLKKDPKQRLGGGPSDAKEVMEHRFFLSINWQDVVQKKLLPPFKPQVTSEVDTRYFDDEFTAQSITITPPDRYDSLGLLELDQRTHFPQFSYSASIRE
Tyrosine-protein kinase ABL1 (Homo sapiens), sequence (P00519 whole entry, the tested form may be a part): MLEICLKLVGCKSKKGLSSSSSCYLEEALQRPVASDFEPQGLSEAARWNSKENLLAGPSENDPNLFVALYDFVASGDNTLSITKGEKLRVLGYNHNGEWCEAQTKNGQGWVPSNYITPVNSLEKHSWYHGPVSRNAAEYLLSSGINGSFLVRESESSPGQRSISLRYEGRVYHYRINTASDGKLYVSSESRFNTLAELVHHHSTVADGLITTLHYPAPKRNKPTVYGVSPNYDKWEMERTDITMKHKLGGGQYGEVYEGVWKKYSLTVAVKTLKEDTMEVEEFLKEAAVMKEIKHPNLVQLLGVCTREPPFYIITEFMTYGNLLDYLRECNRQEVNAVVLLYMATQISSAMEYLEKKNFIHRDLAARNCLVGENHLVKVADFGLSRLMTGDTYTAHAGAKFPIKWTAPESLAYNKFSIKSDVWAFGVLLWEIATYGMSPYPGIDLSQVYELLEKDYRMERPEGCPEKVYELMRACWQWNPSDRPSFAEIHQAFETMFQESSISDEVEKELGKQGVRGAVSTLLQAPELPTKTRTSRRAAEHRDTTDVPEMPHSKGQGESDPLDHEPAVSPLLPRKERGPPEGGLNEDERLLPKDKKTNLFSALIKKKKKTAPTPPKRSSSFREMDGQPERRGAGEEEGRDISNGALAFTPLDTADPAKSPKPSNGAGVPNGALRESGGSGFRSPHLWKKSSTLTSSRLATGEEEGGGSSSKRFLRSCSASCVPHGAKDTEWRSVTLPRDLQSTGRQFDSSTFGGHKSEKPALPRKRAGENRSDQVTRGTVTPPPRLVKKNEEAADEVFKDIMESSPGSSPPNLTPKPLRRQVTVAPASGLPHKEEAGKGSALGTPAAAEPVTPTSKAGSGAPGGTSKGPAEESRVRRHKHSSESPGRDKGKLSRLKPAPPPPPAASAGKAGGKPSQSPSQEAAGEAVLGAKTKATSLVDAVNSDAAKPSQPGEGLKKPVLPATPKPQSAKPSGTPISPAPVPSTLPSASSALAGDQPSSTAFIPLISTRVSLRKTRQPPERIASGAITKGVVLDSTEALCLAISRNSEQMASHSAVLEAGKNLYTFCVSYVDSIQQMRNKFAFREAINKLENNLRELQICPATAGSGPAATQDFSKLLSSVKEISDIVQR
Tyrosine-protein kinase receptor UFO (Homo sapiens), sequence (P30530 whole entry, the tested form may be a part): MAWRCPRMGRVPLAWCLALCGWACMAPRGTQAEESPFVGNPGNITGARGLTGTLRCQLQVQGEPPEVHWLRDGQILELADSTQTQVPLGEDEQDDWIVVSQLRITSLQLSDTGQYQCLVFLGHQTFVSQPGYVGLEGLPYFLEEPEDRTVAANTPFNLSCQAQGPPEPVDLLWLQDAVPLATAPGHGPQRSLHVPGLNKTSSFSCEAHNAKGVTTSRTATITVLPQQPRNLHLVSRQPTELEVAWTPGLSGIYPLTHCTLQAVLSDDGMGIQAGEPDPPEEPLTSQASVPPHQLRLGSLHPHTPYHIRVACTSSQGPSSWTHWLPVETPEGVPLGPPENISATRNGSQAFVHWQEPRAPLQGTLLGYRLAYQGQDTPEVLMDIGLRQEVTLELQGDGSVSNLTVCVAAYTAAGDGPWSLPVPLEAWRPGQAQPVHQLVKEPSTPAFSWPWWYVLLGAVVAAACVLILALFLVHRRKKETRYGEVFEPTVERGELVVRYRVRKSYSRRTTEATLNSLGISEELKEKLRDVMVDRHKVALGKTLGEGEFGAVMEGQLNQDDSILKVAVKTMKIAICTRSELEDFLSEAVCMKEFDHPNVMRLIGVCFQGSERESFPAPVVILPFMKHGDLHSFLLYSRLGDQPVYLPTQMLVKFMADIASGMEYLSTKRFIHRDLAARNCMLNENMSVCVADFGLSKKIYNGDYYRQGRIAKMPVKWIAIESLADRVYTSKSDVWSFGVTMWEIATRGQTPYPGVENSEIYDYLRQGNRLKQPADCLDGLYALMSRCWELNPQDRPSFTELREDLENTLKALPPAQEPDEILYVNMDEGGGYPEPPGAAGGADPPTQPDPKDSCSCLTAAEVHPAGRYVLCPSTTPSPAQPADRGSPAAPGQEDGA
Inhibitor of nuclear factor kappa-B kinase subunit beta (Homo sapiens), sequence (O14920 whole entry, the tested form may be a part): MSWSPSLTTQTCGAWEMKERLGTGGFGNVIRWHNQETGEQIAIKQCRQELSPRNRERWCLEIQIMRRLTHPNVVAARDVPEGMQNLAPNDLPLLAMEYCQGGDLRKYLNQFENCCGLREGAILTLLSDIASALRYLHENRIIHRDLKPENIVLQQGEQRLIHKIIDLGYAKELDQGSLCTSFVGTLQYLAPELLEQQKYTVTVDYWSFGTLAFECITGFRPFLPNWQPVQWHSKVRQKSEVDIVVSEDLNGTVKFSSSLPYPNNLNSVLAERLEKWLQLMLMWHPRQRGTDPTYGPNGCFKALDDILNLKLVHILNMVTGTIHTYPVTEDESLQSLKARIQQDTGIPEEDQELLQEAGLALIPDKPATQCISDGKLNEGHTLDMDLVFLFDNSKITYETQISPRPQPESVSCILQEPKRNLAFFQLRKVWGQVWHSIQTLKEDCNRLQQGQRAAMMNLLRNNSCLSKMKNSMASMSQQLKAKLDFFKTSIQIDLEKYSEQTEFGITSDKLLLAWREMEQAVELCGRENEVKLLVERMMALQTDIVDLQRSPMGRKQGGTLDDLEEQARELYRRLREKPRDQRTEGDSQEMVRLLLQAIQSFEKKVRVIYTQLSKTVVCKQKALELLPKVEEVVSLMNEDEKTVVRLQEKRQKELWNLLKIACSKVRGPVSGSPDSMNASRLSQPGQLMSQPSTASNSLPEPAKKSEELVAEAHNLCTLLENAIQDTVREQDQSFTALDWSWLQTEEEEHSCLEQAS
Tyrosine-protein kinase ABL1 (Homo sapiens), P00519 [E255K], sequence (P00519 whole entry E255K, the tested form may be a part): as the sequence (P00519 whole entry, the tested form may be a part) above, with E255K counted along it

Take `O=C(Nc1ccc2[nH]nc(-c3ccc4[nH]ccc4c3)c2c1)c1c(Cl)cccc1Cl`: the inhibition entry in assay [1] is “Active”. The dissociation constant (Kd) in assay [2] was 146 µM. The outcome in assay [3] and in assay [4] was Active. The inhibition result in [5], in assay [6], in assay [7], in assay [8], in [9] and in [10] was “inactive” each time. The inhibition result in assay [11], in assay [12], in [13], in [14], in assay [15] and in assay [16] was “inactive” in each case. Besides, the inhibition entry in assay [17], in [18], in assay [19], in assay [20], in assay [21] and in [22] was “inactive” throughout.
